What is called MIC is the lowest concentration found to suppress growth.

Values after ≈ are worked out from the molar mass of the structure shown.

This assay deals with Mycobacterium tuberculosis variant bovis. Nature of the assay: Antimycobacterial activity against Mycobacterium bovis AN5 expressing luciferase assessed as growth inhibition after 6 days by luminometry. The format is functional. Particulars: AN5, 144 h. The essentials:
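Strains carried pSMT1 luxAB reporter plasmid. DMSO stocks 10 mM, serially diluted in 7H9 + 10% FCS, triplicate wells. Filtered bacterial suspension at 50 000 RLU/mL. Luminescence read after 6 days using 1% n-decanal substrate. […] Growth temperatures: M.tb 37 °C; M. avium and M. bovis 39 °C.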
Consider `NNC(=O)c1ccncc1` [ISONIAZID], for which the MIC amounted to 0.08 µM (≈ 0.011 µg/mL).
The result for `CCOC(=O)C1CCc2ncc3c(c2C1)C(=O)C1=C(C3=O)C2CCC1CC2` (centres undefined) reads 0.57 µM (≈ 0.208 µg/mL).
Take `CC(C)(C)C1CCc2ncc3c(c2C1)C(=O)C1=C(C3=O)C2CCC1C2` (centres undefined): the minimum inhibitory concentration (MIC) worked out at 0.78 µM (≈ 0.262 µg/mL).
The result for `CCOC(=O)C1CCc2ncc3c(c2C1)C(=O)C1=C(C3=O)C2CCC1C2` (centres undefined) reads 0.09 µM (≈ 0.0316 µg/mL).

The values are drawn from ChEMBL document CHEMBL3232782, “1,2,3,4,8,9,10,11-octahydrobenzo[j]phenanthridine-7,12-diones as new leads against Mycobacterium tuberculosis” (J Med Chem, 2014).
